Columns and labels:
Plasma = experiment: Fraction unbound in Sprague-Dawley rat plasma at 5 uM after 4 hrs by equilibrium dialysis method; type: ADME, cell-free
Outline: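 Fraction unbound determined in plasma from rat, cynomolgus monkey and human.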

Cytochrome P450 1A2 = target: T1, Cytochrome P450 1A2 (Homo sapiens, UniProt P05177); experiment: Inhibition of CYP1A2 in human liver microsomes using phenacetin as substrate preincubated for 15 mins followed by NADPH addition measured after 8 mins by LC/MS/MS analysis; type: ADME
T1 sequence (P05177 whole entry): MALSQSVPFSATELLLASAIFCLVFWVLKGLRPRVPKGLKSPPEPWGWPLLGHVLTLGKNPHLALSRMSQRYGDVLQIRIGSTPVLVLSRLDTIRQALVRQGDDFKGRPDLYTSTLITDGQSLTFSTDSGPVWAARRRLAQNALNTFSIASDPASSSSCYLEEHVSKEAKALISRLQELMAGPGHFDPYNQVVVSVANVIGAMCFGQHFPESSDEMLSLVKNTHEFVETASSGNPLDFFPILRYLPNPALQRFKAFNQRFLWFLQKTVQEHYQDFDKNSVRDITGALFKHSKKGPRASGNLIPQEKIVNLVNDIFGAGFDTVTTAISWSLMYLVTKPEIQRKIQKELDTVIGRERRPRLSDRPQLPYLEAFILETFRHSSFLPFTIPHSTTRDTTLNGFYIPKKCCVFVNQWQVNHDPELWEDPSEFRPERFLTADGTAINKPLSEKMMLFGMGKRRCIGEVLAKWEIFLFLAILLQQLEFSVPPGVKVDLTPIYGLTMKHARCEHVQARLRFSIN

[1] = Ratio of unbound brain to plasma partition coefficient in Sprague-Dawley rat at 10 mg/kg, po measured at 1 hr; type: ADME, organism-based; design: dose 10 mg/kg, route oral
Outline: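 Oral CNS distribution study in male Sprague-Dawley rats (n=2), 10 mg/kg; brain and plasma sampled one hour post-dose. Total (Kp) and unbound (Kp,uu) brain-plasma partition coefficients calculated, with unbound fractions from plasma and brain homogenate binding.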

- Fu (Plasma): 0.029
- IC50 (Cytochrome P450 1A2): 25 µM
- K(p,uu,brain) [1]: 0.2
Compound: O=C(c1ccc(F)c(F)c1)N1CCN2C(=O)c3ccccc3[C@@]12c1ccc(Cl)cc1

Reference: ChEMBL document CHEMBL3102750 (J Med Chem, 2013)
